# Assay results as given in ChEMBL document CHEMBL1781932 (J Med Chem, 2011).
# Columns and labels:
# Staphylococcus aureus [1] = assay: Antimicrobial activity against methicillin-, tetracycline-resistant Staphylococcus aureus isolate 161 harboring tetM gene by CLSI dilution method; format: functional
# Acinetobacter baumannii = assay: Antimicrobial activity against tetracycline-susceptible Acinetobacter baumannii isolate 110 by CLSI dilution method; format: functional
# How it was run: (§1)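 Broth microdilution per CLSI in fresh cation-adjusted Mueller Hinton broth, kept at 4 °C before testing, with defibrinated horse blood added as appropriate. Strains were from ATCC. MIC in µg/mL. Runs were accepted when comparator antibiotics against ATCC quality-control strains fell within recommended ranges.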
# Streptococcus pneumoniae [2] = assay: Antimicrobial activity against tetracycline-resistant Streptococcus pneumoniae isolate 160 harboring tetM gene by CLSI dilution method; format: functional
# [3] = Elimination half life in Sprague-Dawley rat at 1 mg/kg, iv administered as single dose; format: ADME, organism-based; set-up: dose 1 mg/kg, route intravenous; conditions: in vivo, read-out: beta t1/2 (converted)
# How it was run: (§2)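 Sprague-Dawley rats (n = 3) were fasted overnight (minimum 12 h) and given a single dose, iv 1 mg/kg or oral 10 mg/kg, in sterile water. Samples were taken over 24–48 h. PK parameters came from noncompartmental analysis.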
# Klebsiella pneumoniae [4] = assay: Antimicrobial activity against tetracycline-resistant Klebsiella pneumoniae isolate 153 harboring tetA gene by CLSI dilution method; format: functional
# Klebsiella pneumoniae [5] = assay: Antimicrobial activity against tetracycline-susceptible Klebsiella pneumoniae isolate 109 by CLSI dilution method; format: functional; how it was run: as §1
# [6] = Apparent volume of distribution in Sprague-Dawley rat at 1 mg/kg, iv administered as single dose measured after 24 to 48 hrs; conditions: in vivo
# Escherichia coli [7] = assay: Antimicrobial activity against tetracycline-resistant Escherichia coli isolate 155 harboring tetA gene by CLSI dilution method; format: functional
# [8] = Cmax in Sprague-Dawley rat at 1 mg/kg, iv administered as single dose measured after 24 to 48 hrs; format: ADME, organism-based; set-up: dose 1 mg/kg, route intravenous; conditions: in vivo; how it was run: as §2
# Staphylococcus aureus [9] = assay: Antimicrobial activity against tetracycline-resistant Staphylococcus aureus isolate 158 harboring tetK gene by CLSI dilution method; format: functional
# Enterococcus faecalis [10] = assay: Antimicrobial activity against tetracycline-resistant Enterococcus faecalis isolate 159 harboring […] gene by CLSI dilution method; format: functional
# Enterococcus faecalis [11] = assay: Antimicrobial activity against tetracycline-susceptible Enterococcus faecalis isolate 103 by CLSI dilution method; format: functional; how it was run: as §1
# Pseudomonas aeruginosa = assay: Antimicrobial activity against tetracycline-susceptible Pseudomonas aeruginosa isolate 111 by CLSI dilution method; format: functional; how it was run: as §1
# Rattus norvegicus = assay: Oral bioavailability in Sprague-Dawley rat at 10 mg/kg administered as single dose; format: ADME, organism-based; conditions: in vivo; how it was run: as §2
# [12] = AUC (0 to infinity) in Sprague-Dawley rat at 1 mg/kg, iv administered as single dose measured after 24 to 48 hrs; format: ADME, organism-based; set-up: time infinity, dose 1 mg/kg, route intravenous; conditions: plasma; how it was run: as §2
# Staphylococcus aureus [13] = assay: Antimicrobial activity against tetracycline-susceptible Staphylococcus aureus Smith isolate 100 infected in iv dosed mouse systemic infection model assessed as survival of mouse administered 60 mins post infection measured up to 48 hrs; format: functional; conditions: Smith isolate 100, iv, read-out: PD50
# How it was run: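 Mouse septicemia model with S. aureus ATCC 13709 mixed with 5% mucin, given intraperitoneally at 2.1×10^6 cfu/mouse. Compound was dosed intravenously 60 min after infection at 0.3–30 mg/kg in sterile water, 6 mice/dose group, with untreated infection controls. Survival was followed over 48 h. PD50 was derived by Probit analysis with 95% CI.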
# Staphylococcus aureus [14] = assay: Antimicrobial activity against tetracycline-susceptible Staphylococcus aureus isolate 101 by CLSI dilution method; format: functional
# Staphylococcus aureus [15] = assay: Antimicrobial activity against tetracycline-susceptible Staphylococcus aureus Smith isolate 100 by CLSI dilution method; format: functional
# [16] = Clearance in Sprague-Dawley rat at 1 mg/kg, iv administered as single dose measured after 24 to 48 hrs; format: ADME, organism-based; set-up: dose 1 mg/kg, route intravenous; conditions: in vivo; how it was run: as §2
# Streptococcus pneumoniae [17] = assay: Antimicrobial activity against tetracycline-susceptible Streptococcus pneumoniae isolate 106 by CLSI dilution method; format: functional; how it was run: as §1
# Enterobacter cloacae = assay: Antimicrobial activity against tetracycline-susceptible Enterobacter cloacae isolate 108 by CLSI dilution method; format: functional; how it was run: as §1
# Escherichia coli [18] = assay: Antimicrobial activity against tetracycline-susceptible Escherichia coli isolate 107 by CLSI dilution method; format: functional; how it was run: as §1
SMILES,MIC (Staphylococcus aureus [1]),MIC (Acinetobacter baumannii),MIC (Streptococcus pneumoniae [2]),half-life [3],MIC (Klebsiella pneumoniae [4]),MIC (Klebsiella pneumoniae [5]),Vd [6],MIC (Escherichia coli [7]),Cmax [8],MIC (Staphylococcus aureus [9]),MIC (Enterococcus faecalis [10]),MIC (Enterococcus faecalis [11]),MIC (Pseudomonas aeruginosa),AUC(0-inf) [12],MIC (Staphylococcus aureus [14]),MIC (Staphylococcus aureus [15]),clearance [16],MIC (Streptococcus pneumoniae [17]),MIC (Enterobacter cloacae),MIC (Escherichia coli [18]),also measured
CN(C)[C@@H]1C(O)=C(C(N)=O)C(=O)[C@@]2(O)C(O)=C3C(=O)c4c(c(F)c5ccc(CNC(C)(C)C)cc5c4O)C[C@H]3C[C@@H]12,1 µg/mL,0.25 µg/mL,0.0313 µg/mL,7.82 h,4 µg/mL,2 µg/mL,11.9 L/kg,4 µg/mL,278 ng/mL,0.0156 µg/mL,1 µg/mL,0.0313 µg/mL,16 µg/mL,975 ng·h/mL,0.5 µg/mL,0.5 µg/mL,17.7 mL/min/kg,0.0156 µg/mL,,,F (Rattus norvegicus): 1.2%; ED50 (Staphylococcus aureus [13]): 0.35 mg/kg
CN(C)[C@@H]1C(O)=C(C(N)=O)C(=O)[C@@]2(O)C(O)=C3C(=O)c4c(c(F)c5ccc(CN6CC(F)C6)cc5c4O)C[C@H]3C[C@@H]12,1 µg/mL,1 µg/mL,,2.22 h,8 µg/mL,4 µg/mL,3.06 L/kg,8 µg/mL,358 ng/mL,0.25 µg/mL,1 µg/mL,0.25 µg/mL,> 32 µg/mL,1040 ng·h/mL,0.5 µg/mL,1 µg/mL,16.1 mL/min/kg,0.25 µg/mL,8 µg/mL,4 µg/mL,F (Rattus norvegicus): 16.7%
COc1c2c(c(O)c3cc(CNC4CC4)ccc13)C(=O)C1=C(O)[C@]3(O)C(=O)C(C(N)=O)=C(O)[C@@H](N(C)C)[C@@H]3C[C@@H]1C2,2 µg/mL,0.25 µg/mL,0.125 µg/mL,2.17 h,8 µg/mL,2 µg/mL,8.4 L/kg,8 µg/mL,124 ng/mL,0.0313 µg/mL,2 µg/mL,0.0625 µg/mL,16 µg/mL,385 ng·h/mL,0.0625 µg/mL,0.25 µg/mL,45.4 mL/min/kg,0.0156 µg/mL,4 µg/mL,0.5 µg/mL,F (Rattus norvegicus): 12.5%; ED50 (Staphylococcus aureus [13]): 0.6 mg/kg
COc1c2c(c(O)c3cc(CNCC(C)C)ccc13)C(=O)C1=C(O)[C@]3(O)C(=O)C(C(N)=O)=C(O)[C@@H](N(C)C)[C@@H]3C[C@@H]1C2,2 µg/mL,0.25 µg/mL,0.125 µg/mL,5.4 h,8 µg/mL,1 µg/mL,9.6 L/kg,4 µg/mL,414 ng/mL,0.016 µg/mL,2 µg/mL,0.0625 µg/mL,16 µg/mL,815 ng·h/mL,,0.5 µg/mL,20.5 mL/min/kg,0.0156 µg/mL,2 µg/mL,1 µg/mL,F (Rattus norvegicus): 2.7%; ED50 (Staphylococcus aureus [13]): < 0.3 mg/kg
COc1c2c(c(O)c3cc(CN4CC(F)C4)ccc13)C(=O)C1=C(O)[C@]3(O)C(=O)C(C(N)=O)=C(O)[C@@H](N(C)C)[C@@H]3C[C@@H]1C2,1 µg/mL,0.25 µg/mL,0.0313 µg/mL,1.5 h,8 µg/mL,4 µg/mL,5.06 L/kg,8 µg/mL,237 ng/mL,0.125 µg/mL,2 µg/mL,0.125 µg/mL,32 µg/mL,451 ng·h/mL,0.25 µg/mL,1 µg/mL,63.9 mL/min/kg,0.0156 µg/mL,8 µg/mL,2 µg/mL,F (Rattus norvegicus): 17.7%
CN(C)[C@@H]1C(O)=C(C(N)=O)C(=O)[C@@]2(O)C(O)=C3C(=O)c4c(c(F)c5ccc(CN6CCC6)cc5c4O)C[C@H]3C[C@@H]12,1 µg/mL,0.5 µg/mL,0.125 µg/mL,8.01 h,4 µg/mL,2 µg/mL,41.9 L/kg,4 µg/mL,73 ng/mL,0.25 µg/mL,2 µg/mL,0.25 µg/mL,32 µg/mL,354 ng·h/mL,0.25 µg/mL,,52.4 mL/min/kg,0.0625 µg/mL,2 µg/mL,1 µg/mL,ED50 (Staphylococcus aureus [13]): 0.3 mg/kg
CN(C)[C@@H]1C(O)=C(C(N)=O)C(=O)[C@@]2(O)C(O)=C3C(=O)c4c(c(OCC(O)CO)c5ccc(CN6CCC6)cc5c4O)C[C@H]3C[C@@H]12 (stereo not given in full),> 32 µg/mL,> 32 µg/mL,16 µg/mL,,> 32 µg/mL,> 32 µg/mL,,> 32 µg/mL,,> 32 µg/mL,> 32 µg/mL,32 µg/mL,> 32 µg/mL,,> 32 µg/mL,,,4 µg/mL,> 32 µg/mL,> 32 µg/mL,
CN(C)c1ccc(-c2ccc3cc4c(c(O)c3c2)C(=O)C2=C(O)[C@]3(O)C(=O)C(C(N)=O)=C(O)[C@@H](N(C)C)[C@@H]3C[C@@H]2C4)cc1,> 32 µg/mL,> 32 µg/mL,> 32 µg/mL,,> 32 µg/mL,> 32 µg/mL,,> 32 µg/mL,,16 µg/mL,16 µg/mL,> 32 µg/mL,> 32 µg/mL,,> 32 µg/mL,,,> 32 µg/mL,> 32 µg/mL,> 32 µg/mL,
CC(C)CNCc1ccc2cc3c(c(O)c2c1)C(=O)C1=C(O)[C@]2(O)C(=O)C(C(N)=O)=C(O)[C@@H](N(C)C)[C@@H]2C[C@@H]1C3,4 µg/mL,0.5 µg/mL,0.25 µg/mL,5.87 h,4 µg/mL,4 µg/mL,3.16 L/kg,4 µg/mL,891 ng/mL,0.25 µg/mL,4 µg/mL,0.5 µg/mL,32 µg/mL,2680 ng·h/mL,0.25 µg/mL,1 µg/mL,6.22 mL/min/kg,0.0156 µg/mL,2 µg/mL,1 µg/mL,F (Rattus norvegicus): 1.9%; ED50 (Staphylococcus aureus [13]): 0.62 mg/kg
COCCNCc1ccc2cc3c(c(O)c2c1)C(=O)C1=C(O)[C@]2(O)C(=O)C(C(N)=O)=C(O)[C@@H](N(C)C)[C@@H]2C[C@@H]1C3,4 µg/mL,1 µg/mL,0.5 µg/mL,5.19 h,8 µg/mL,4 µg/mL,3.78 L/kg,8 µg/mL,633 ng/mL,0.5 µg/mL,8 µg/mL,0.5 µg/mL,32 µg/mL,1980 ng·h/mL,0.25 µg/mL,1 µg/mL,8.43 mL/min/kg,0.0156 µg/mL,2 µg/mL,1 µg/mL,F (Rattus norvegicus): 2.8%; ED50 (Staphylococcus aureus [13]): 0.43 mg/kg
CN(C)c1cc(NC(=O)CNC(C)(C)C)c(O)c2c1C[C@H]1C[C@H]3[C@H](N(C)C)C(O)=C(C(N)=O)C(=O)[C@@]3(O)C(O)=C1C2=O [TIGECYCLINE],0.125 µg/mL,0.25 µg/mL,0.0156 µg/mL,4.6 h,1 µg/mL,0.125 µg/mL,,0.5 µg/mL,428 ng/mL,0.0625 µg/mL,0.0625 µg/mL,0.0313 µg/mL,8 µg/mL,1050 ng·h/mL,0.0625 µg/mL,0.0625 µg/mL,,0.0156 µg/mL,0.25 µg/mL,0.0313 µg/mL,ED50 (Staphylococcus aureus [13]): 0.35 mg/kg
